These results are taken from ChEMBL document CHEMBL1255541, “Novel indoline-1- or 3,4-dihydroquinoline-1(2H)-substituted carbothiohydrazides as TPO receptor agonists” (Bioorg Med Chem Lett, 2010).

The EC50 is the midpoint of the concentration-response curve. Read a low EC50 as an effect from little substance. What is called AUC(0-t) is exposure summed from dosing to a finite time, without extrapolation to infinity. Low readings indicate low exposure, high ones high exposure. By Cmax is commonly meant the maximum level reached in the sampled fluid or tissue. The half-life is how long it takes for the measured level to halve.

Data set [1] addresses T1, Thrombopoietin receptor (Homo sapiens) (UniProt P40238).
T1 sequence (whole entry): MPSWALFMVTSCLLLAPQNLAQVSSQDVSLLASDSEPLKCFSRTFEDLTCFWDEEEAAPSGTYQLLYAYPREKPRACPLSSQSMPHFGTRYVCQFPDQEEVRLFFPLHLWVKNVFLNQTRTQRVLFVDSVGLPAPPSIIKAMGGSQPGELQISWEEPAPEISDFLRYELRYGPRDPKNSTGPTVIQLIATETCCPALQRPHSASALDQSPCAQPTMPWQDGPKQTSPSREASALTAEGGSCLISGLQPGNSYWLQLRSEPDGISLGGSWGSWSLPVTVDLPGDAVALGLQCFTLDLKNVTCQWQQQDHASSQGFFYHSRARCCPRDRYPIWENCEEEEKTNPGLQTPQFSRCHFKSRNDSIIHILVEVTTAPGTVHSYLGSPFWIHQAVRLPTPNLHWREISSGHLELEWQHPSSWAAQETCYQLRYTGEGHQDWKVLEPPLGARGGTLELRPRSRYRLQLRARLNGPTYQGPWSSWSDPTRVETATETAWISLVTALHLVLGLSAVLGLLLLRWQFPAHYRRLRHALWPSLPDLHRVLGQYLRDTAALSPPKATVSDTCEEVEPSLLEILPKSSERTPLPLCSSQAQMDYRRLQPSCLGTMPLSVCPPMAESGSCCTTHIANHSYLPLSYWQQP
Put plainly: Agonist activity at human TPOR expressed in mouse BaF3 cells at 150 nM.

The target of data set [2] is T1, Thrombopoietin receptor (Homo sapiens). The data set can be described thus: Agonist activity at human TPOR expressed in mouse BaF3 cells at 300 nM.
A further data set has as its target T2, Thrombopoietin receptor (Homo sapiens, UniProt P40238).
T2 sequence (P40238 whole entry): T1 sequence (whole entry)
The data set can be described thus: Agonist activity at human TPOR expressed.

Data set [3] can be described thus: AUC (0 to t) in rat at 5 mg/kg, po. It counts as ADME, organism-based. Set-up: dose 5 mg/kg, route oral. To be noted: plasma. In a few lines: (§1)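 Test substances given as ethanolamine salts, orally at 5 mg/kg to rats. Plasma concentration–time profiles were used to derive apparent total plasma clearance (CLz/F), half-life, AUC0–t and peak plasma concentration (Cmax). Values are reported as mean ± spread.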

A short description of data set [4]: Apparent total plasma clearance in rat at 5 mg/kg, po. Type of data set: ADME, organism-based. Set-up: dose 5 mg/kg, route oral. The settings on record: read-out: CLt/F (converted). In a few lines:
as §1

Data set [5] can be described thus: Cmax in rat at 5 mg/kg, po. Type of data set: ADME, organism-based. Also on record: dose 5 mg/kg, route oral. To be noted: in vivo. A digest of the protocol:
as §1

Data set [6] can be described thus: Half life in rat at 5 mg/kg, po. Also on record: dose 5 mg/kg, route oral. It counts as ADME, organism-based. To be noted: in vivo. A digest of the protocol:
as §1

Each structure is given as a SMILES string.

Regarding `C/C(NNC(=S)N1CCc2cc(C(=O)O)ccc21)=C1/C(=O)N(c2ccc(C)cc2)c2ccc(F)cc21`, the % activity vs 10 ng/ml TPO was 78.1% in data set [1] and 122% in data set [2]. With `CCNC(=O)c1ccc2c(c1)CCN2C(=S)NN/C(C)=C1\C(=O)N(c2ccc(C)c(C)c2)N=C1C`, at Thrombopoietin receptor, the EC50 worked out at 26 nM. This lies in the double-digit nanomolar range. On Thrombopoietin receptor, `CC1=NN(c2ccc(C)c(C)c2)C(=O)/C1=C(/C)NNC(=S)N1CCc2cc(C(=O)O)ccc21` yielded an EC50 of 6 nM. Turning to `C/C(NNC(=S)N1CCCc2cc(C(=O)O)ccc21)=C1/C(=O)N(c2ccc(C)c(C)c2)c2ccccc21`, the figures for the % activity vs 10 ng/ml TPO in data set [1] and in data set [2] were 30.9% and 33.4%, respectively. On to `CC1=NN(c2ccc3c(c2)CCC3)C(=O)/C1=C(/C)NNC(=O)N1CCc2cc(C(=O)O)ccc21`, for which, in data set [3], the AUC(0-t) was found to be 4460 ng·h/mL. Moreover, in data set [4], the CL/F was 20.5 mL/min/kg. In addition, on Thrombopoietin receptor, the midpoint of the response, the EC50, lay at 46 nM. The compound further yielded a Cmax in data set [5] of 3550 ng/mL. Also, the half-life in data set [6] is 1.48 h.

Turning to `CNC(=O)c1ccc2c(c1)CCN2C(=S)NN/C(C)=C1\C(=O)N(c2ccc(C)c(C)c2)N=C1C`, the EC50 at Thrombopoietin receptor worked out at 22 nM. The same measure, in the same setting: to `CC1=NN(c2ccc(C)c(C)c2)C(=O)/C1=C(/C)NNC(=S)N1CCc2cc(C(=O)N3CCOCC3)ccc21` belongs 31 nM; to `CC1=NN(c2ccc3c(c2)CCC3)C(=O)/C1=C(/C)NNC(=S)N1CCCc2cc(C(=O)O)ccc21`, 35 nM; to `CC1=NN(c2ccc3c(c2)CCC3)C(=O)/C1=C(/C)NNC(=S)N1CCc2cc(C(=O)O)ccc21`, 3 nM. In the case of `C/C(NNC(=S)N1CCc2cc(C(=O)O)ccc21)=C1/C(=O)N(c2ccc(C)c(C)c2)c2ccccc21`, the % activity vs 10 ng/ml TPO in data set [1] stood at 72.4%; in data set [2], 138%.

On Thrombopoietin receptor, `CC1=NN(c2ccc(C)c(C)c2)C(=O)/C1=C(/C)NNC(=S)N1CCCc2cc(C(=O)O)ccc21` came in with an EC50 of 64 nM. Turning to `C/C(NNC(=S)N1CCc2cc(C(=O)O)ccc21)=C1/C(=O)N(c2ccc3c(c2)CCC3)c2ccc(F)cc21`, the % activity vs 10 ng/ml TPO is 3.2% in data set [1] and 10.6% in data set [2]. As for `C/C(NNC(=S)N1CCc2cc(C(=O)O)ccc21)=C1/C(=O)N(c2ccc(C)cc2)c2ccccc21`, the % activity vs 10 ng/ml TPO in data set [1] was determined as 47.8%; in data set [2], 107%. Taken in the same sequence, the figures for `C/C(NNC(=S)N1CCCc2cc(C(=O)O)ccc21)=C1/C(=O)N(c2ccc(C)cc2)c2ccccc21` were 47.3% and 101%. Taken in the same sequence, the figures for `C/C(NNC(=S)N1CCc2cc(C(=O)O)ccc21)=C1/C(=O)N(c2ccc3c(c2)CCC3)c2ccccc21` were 14.3% and 75.8%. In data set [3], `CC1=NN(c2ccc(C)c(C)c2)C(=O)/C1=C(/C)NNC(=O)N1CCc2cc(C(=O)O)ccc21` displayed an AUC(0-t) of 923 ng·h/mL. In addition, in data set [4], the CL/F was 113 mL/min/kg. The midpoint of the response at Thrombopoietin receptor, the EC50, lay at 42 nM. Besides, the Cmax in data set [5] was found to be 859 ng/mL. Moreover, in data set [6], the half-life is 1.86 h.
